{"source": "ChEMBL document CHEMBL1127424", "about": "“7-azetidinylquinolones as antibacterial agents. 2. Synthesis and biological activity of 7-(2,3-disubstituted-1-azetidinyl)-4-oxoquinoline- and -1,8-naphthyridine-3-carboxylic acids. Properties and structure-activity relationships of quinolones with an azetidine moiety” (J Med Chem, 1994)", "key": {"[1]": {"experiment": "HPLC capacity factor (k')", "type": "ADME", "procedure,_shortened": "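Ion-pair reversed-phase HPLC on ODS-2 (10 μm) at 45 °C. Mobile phase: 10 mM sodium heptanesulfonate plus 50 mM KH2PO4 (pH 3.5)–methanol 45:55, 1 mL/min. Samples at 100 μg/mL in DMF, injected in duplicate, UV 280 nm. k' = (tR − t0)/t0.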"}, "Staphylococcus aureus": {"tested_on": "Staphylococcus aureus", "experiment": "In vitro minimum inhibitory concentration for Staphylococcus aureus ATCC 25178", "type": "functional", "procedure,_shortened": "(§1)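 Serial 2-fold agar dilution in Mueller Hinton medium, run alongside a reference quinolone. Inoculum adjusted to 10⁸ cfu/mL; compound range 0.007–16 μg/mL.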"}, "Enterobacter cloacae": {"tested_on": "Enterobacter cloacae", "experiment": "In vitro minimum inhibitory concentration for Enterobacter cloacae ATCC 23355", "type": "functional"}, "Proteus vulgaris": {"tested_on": "Proteus vulgaris", "experiment": "In vitro minimum inhibitory concentration for Proteus vulgaris ATCC 8427", "type": "functional", "procedure,_shortened": "as §1"}, "Escherichia coli": {"tested_on": "Escherichia coli", "experiment": "In vitro minimum inhibitory concentration for Escherichia coli ATCC 10799", "type": "functional", "procedure,_shortened": "as §1"}, "Bacillus cereus": {"tested_on": "Bacillus cereus", "experiment": "In vitro minimum inhibitory concentration for Bacillus cereus ATCC 11778", "type": "functional", "procedure,_shortened": "as §1"}, "[2]": {"tested_on": "Staphylococcus epidermidis", "experiment": "In vitro minimum inhibitory concentration for Staphylococcus epidermidis ATCC 155-1", "type": "functional", "procedure,_shortened": "as §1"}, "Bacillus subtilis": {"tested_on": "Bacillus subtilis", "experiment": "In vitro minimum inhibitory concentration for Bacillus subtilis ATCC 6633", "type": "functional", "procedure,_shortened": "as §1"}, "Enterococcus faecalis": {"tested_on": "Enterococcus faecalis", "experiment": "In vitro minimum inhibitory concentration for Streptococcus faecalis ATCC 10541", "type": "functional", "procedure,_shortened": "as §1"}, "Klebsiella pneumoniae": {"tested_on": "Klebsiella pneumoniae", "experiment": "In vitro minimum inhibitory concentration to inhibit Klebsiella pneumoniae ATCC 10031", "type": "functional", "procedure,_shortened": "as §1"}, "Pseudomonas aeruginosa": {"tested_on": "Pseudomonas aeruginosa", "experiment": "In vitro minimum inhibitory concentration for Pseudomonas aeruginosa ATCC 10145", "type": "functional", "procedure,_shortened": "as §1"}, "Morganella morganii": {"tested_on": "Morganella morganii", "experiment": "In vitro minimum inhibitory concentration for Morganella morganii ATCC 8019", "type": "functional", "procedure,_shortened": "as §1"}}, "data": [{"compound": "CCn1cc(C(=O)O)c(=O)c2cc(F)c(N3CC(C)(N)C3)nc21", "values": [{"measurement": "Log k'", "setting": "[1]", "value": -0.2296}]}, {"compound": "C[C@H]1[C@H](N)CN1c1cc2c(cc1F)c(=O)c(C(=O)O)cn2CCF", "values": [{"measurement": "MIC", "setting": "Staphylococcus aureus", "value": 1, "unit": "µg/mL"}, {"measurement": "MIC", "setting": "Enterobacter cloacae", "value": 0.12, "unit": "µg/mL"}, {"measurement": "MIC", "setting": "Proteus vulgaris", "value": 1, "unit": "µg/mL"}, {"measurement": "MIC", "setting": "Escherichia coli", "value": 0.25, "unit": "µg/mL"}, {"measurement": "MIC", "setting": "Bacillus cereus", "value": 1, "unit": "µg/mL"}, {"measurement": "MIC", "setting": "[2]", "value": 1, "unit": "µg/mL"}, {"measurement": "MIC", "setting": "Bacillus subtilis", "value": 0.25, "unit": "µg/mL"}, {"measurement": "MIC", "setting": "Enterococcus faecalis", "value": 2, "unit": "µg/mL"}, {"measurement": "MIC", "setting": "Klebsiella pneumoniae", "value": 0.12, "unit": "µg/mL"}, {"measurement": "MIC", "setting": "Pseudomonas aeruginosa", "value": 2, "unit": "µg/mL"}, {"measurement": "MIC", "setting": "Morganella morganii", "value": 0.12, "unit": "µg/mL"}, {"measurement": "Log k'", "setting": "[1]", "value": -0.1459}]}, {"compound": "CC1(N)CN(c2c(F)c(N)c3c(=O)c(C(=O)O)cn(-c4ccc(F)cc4F)c3c2F)C1", "values": [{"measurement": "Log k'", "setting": "[1]", "value": 0.3189}]}, {"compound": "CC1(N)CN(c2c(F)cc3c(=O)c(C(=O)O)cn(CCF)c3c2F)C1", "values": [{"measurement": "Log k'", "setting": "[1]", "value": -0.1871}]}, {"compound": "CNC1(C)CN(c2nc3c(cc2F)c(=O)c(C(=O)O)cn3C(C)(C)C)C1", "values": [{"measurement": "Log k'", "setting": "[1]", "value": 0.2107}]}, {"compound": "CC1(O)CN(c2c(F)cc3c(=O)c(C(=O)O)cn(C4CC4)c3c2F)C1", "values": [{"measurement": "Log k'", "setting": "[1]", "value": 0.5451}]}, {"compound": "CN(C)C1CN(c2nc3c(cc2F)c(=O)c(C(=O)O)cn3C2CC2)C1", "values": [{"measurement": "Log k'", "setting": "[1]", "value": 0.464}]}, {"compound": "CNC1CN(c2c(F)cc3c(=O)c(C(=O)O)cn(C4CC4)c3c2Cl)C1", "values": [{"measurement": "Log k'", "setting": "[1]", "value": 0.115}]}, {"compound": "CCC1(O)CN(c2cc3c(cc2F)c(=O)c(C(=O)O)cn3C2CC2)C1", "values": [{"measurement": "Log k'", "setting": "[1]", "value": 0.6222}]}, {"compound": "C[C@H]1[C@H](N)CN1c1c(F)cc2c(=O)c(C(=O)O)cn(CCF)c2c1F", "values": [{"measurement": "MIC", "setting": "Staphylococcus aureus", "value": 0.5, "unit": "µg/mL"}, {"measurement": "MIC", "setting": "Enterobacter cloacae", "value": 0.12, "unit": "µg/mL"}, {"measurement": "MIC", "setting": "Proteus vulgaris", "value": 0.5, "unit": "µg/mL"}, {"measurement": "MIC", "setting": "Escherichia coli", "value": 0.12, "unit": "µg/mL"}, {"measurement": "MIC", "setting": "Bacillus cereus", "value": 0.5, "unit": "µg/mL"}, {"measurement": "MIC", "setting": "[2]", "value": 0.5, "unit": "µg/mL"}, {"measurement": "MIC", "setting": "Bacillus subtilis", "value": 0.12, "unit": "µg/mL"}, {"measurement": "MIC", "setting": "Enterococcus faecalis", "value": 2, "unit": "µg/mL"}, {"measurement": "MIC", "setting": "Klebsiella pneumoniae", "value": 0.03, "unit": "µg/mL"}, {"measurement": "MIC", "setting": "Pseudomonas aeruginosa", "value": 1, "unit": "µg/mL"}, {"measurement": "MIC", "setting": "Morganella morganii", "value": 0.06, "unit": "µg/mL"}, {"measurement": "Log k'", "setting": "[1]", "value": -0.1024}]}, {"compound": "C[C@H]1[C@H](N)CN1c1nc2c(cc1F)c(=O)c(C(=O)O)cn2CCF", "values": [{"measurement": "MIC", "setting": "Staphylococcus aureus", "value": 1, "unit": "µg/mL"}, {"measurement": "MIC", "setting": "Enterobacter cloacae", "value": 0.06, "unit": "µg/mL"}, {"measurement": "MIC", "setting": "Proteus vulgaris", "value": 0.5, "unit": "µg/mL"}, {"measurement": "MIC", "setting": "Escherichia coli", "value": 0.12, "unit": "µg/mL"}, {"measurement": "MIC", "setting": "Bacillus cereus", "value": 0.5, "unit": "µg/mL"}, {"measurement": "MIC", "setting": "[2]", "value": 0.5, "unit": "µg/mL"}, {"measurement": "MIC", "setting": "Bacillus subtilis", "value": 0.12, "unit": "µg/mL"}, {"measurement": "MIC", "setting": "Enterococcus faecalis", "value": 4, "unit": "µg/mL"}, {"measurement": "MIC", "setting": "Klebsiella pneumoniae", "value": 0.06, "unit": "µg/mL"}, {"measurement": "MIC", "setting": "Pseudomonas aeruginosa", "value": 2, "unit": "µg/mL"}, {"measurement": "MIC", "setting": "Morganella morganii", "value": 0.06, "unit": "µg/mL"}, {"measurement": "Log k'", "setting": "[1]", "value": -0.2166}]}, {"compound": "CCn1cc(C(=O)O)c(=O)c2cc(F)c(N3C[C@@H](N)[C@@H]3C)c(Cl)c21", "values": [{"measurement": "MIC", "setting": "Staphylococcus aureus", "value": 0.12, "unit": "µg/mL"}, {"measurement": "MIC", "setting": "Enterobacter cloacae", "value": 0.06, "unit": "µg/mL"}, {"measurement": "MIC", "setting": "Proteus vulgaris", "value": 0.25, "unit": "µg/mL"}, {"measurement": "MIC", "setting": "Escherichia coli", "value": 0.06, "unit": "µg/mL"}, {"measurement": "MIC", "setting": "Bacillus cereus", "value": 0.12, "unit": "µg/mL"}, {"measurement": "MIC", "setting": "[2]", "value": 0.12, "unit": "µg/mL"}, {"measurement": "MIC", "setting": "Bacillus subtilis", "value": 0.03, "unit": "µg/mL"}, {"measurement": "MIC", "setting": "Enterococcus faecalis", "value": 0.5, "unit": "µg/mL"}, {"measurement": "MIC", "setting": "Klebsiella pneumoniae", "value": 0.03, "unit": "µg/mL"}, {"measurement": "MIC", "setting": "Morganella morganii", "value": 0.03, "unit": "µg/mL"}, {"measurement": "Log k'", "setting": "[1]", "value": 0.16}]}, {"compound": "CC1(N)CN(c2nc3c(cc2F)c(=O)c(C(=O)O)cn3C(C)(C)C)C1", "values": [{"measurement": "Log k'", "setting": "[1]", "value": 0.0128}]}, {"compound": "CC1(CN)CN(c2c(F)cc3c(=O)c(C(=O)O)cn(C4CC4)c3c2F)C1", "values": [{"measurement": "Log k'", "setting": "[1]", "value": -0.0438}]}, {"compound": "CC1(N)CN(c2nc3c(cc2F)c(=O)c(C(=O)O)cn3-c2ccc(F)cc2F)C1", "values": [{"measurement": "Log k'", "setting": "[1]", "value": 0.0792}]}, {"compound": "NCC1CN(c2c(F)cc3c(=O)c(C(=O)O)cn(C4CC4)c3c2F)C1", "values": [{"measurement": "Log k'", "setting": "[1]", "value": -0.196}]}, {"compound": "CC1(N)CN(c2cc3c(cc2F)c(=O)c(C(=O)O)cn3-c2ccc(F)cc2F)C1", "values": [{"measurement": "Log k'", "setting": "[1]", "value": 0.0969}]}, {"compound": "O=C(O)c1cn(C2CC2)c2c(F)c(N3CCC3)c(F)cc2c1=O", "values": [{"measurement": "Log k'", "setting": "[1]", "value": 0.9074}]}, {"compound": "CCn1cc(C(=O)O)c(=O)c2cc(F)c(N3CC(C)(N)C3)cc21", "values": [{"measurement": "Log k'", "setting": "[1]", "value": -0.1805}]}, {"compound": "NC1CN(c2nc3c(cc2F)c(=O)c(C(=O)O)cn3-c2ccc(F)cc2F)C1", "values": [{"measurement": "Log k'", "setting": "[1]", "value": 0.0063}]}, {"compound": "NC1CN(c2c(F)cc3c(=O)c(C(=O)O)cn(-c4ccc(F)cc4F)c3c2Cl)C1", "values": [{"measurement": "Log k'", "setting": "[1]", "value": 0.128}]}, {"compound": "CC1(N)CN(c2c(F)cc3c(=O)c(C(=O)O)cn(C(C)(C)C)c3c2F)C1", "values": [{"measurement": "Log k'", "setting": "[1]", "value": 0.1751}]}, {"compound": "CNC1(C)CN(c2cc3c(cc2F)c(=O)c(C(=O)O)cn3C(C)(C)C)C1", "values": [{"measurement": "Log k'", "setting": "[1]", "value": 0.303}]}, {"compound": "CCn1cc(C(=O)O)c(=O)c2cc(F)c(N3CC(C)(N)C3)c(Cl)c21", "values": [{"measurement": "Log k'", "setting": "[1]", "value": 0.121}]}, {"compound": "CCn1cc(C(=O)O)c(=O)c2cc(F)c(N3CC(C)(N)C3)c(F)c21", "values": [{"measurement": "Log k'", "setting": "[1]", "value": -0.0757}]}, {"compound": "CC1(N)CN(c2cc3c(cc2F)c(=O)c(C(=O)O)cn3C(C)(C)C)C1", "values": [{"measurement": "Log k'", "setting": "[1]", "value": 0.0294}]}, {"compound": "CCn1cc(C(=O)O)c(=O)c2c(N)c(F)c(N3CC(N)C3)c(F)c21", "values": [{"measurement": "Log k'", "setting": "[1]", "value": -0.1033}]}, {"compound": "Nc1c(F)c(N2CC(N)C2)c(F)c2c1c(=O)c(C(=O)O)cn2-c1ccc(F)cc1F", "values": [{"measurement": "Log k'", "setting": "[1]", "value": 0.1424}]}, {"compound": "O=C(O)c1cn(C2CC2)c2cc(N3CC(O)C3)c(F)cc2c1=O", "values": [{"measurement": "Log k'", "setting": "[1]", "value": 0.1906}]}, {"compound": "CC1(N)CN(c2cc3c(cc2F)c(=O)c(C(=O)O)cn3-c2ccc(F)cc2)C1", "values": [{"measurement": "Log k'", "setting": "[1]", "value": -0.0223}]}]}
